Laboratory results taken from ChEMBL document CHEMBL4033667, “Design, synthesis, and identification of a novel napthalamide-isoselenocyanate compound NISC-6 as a dual Topoisomerase-IIα and Akt pathway inhibitor, and evaluation of its anti-melanoma activity” (Eur J Med Chem, 2017).
The source made the active and inactive calls. The rule behind the calls is not given here.

Tests used:
[1] = Antiproliferative activity against human 1205 Lu cells harboring BRAF V600E mutant after 72 hrs by MTT assay; assay type: functional, cell-based
Method in brief: (§1)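 MTT viability in melanoma lines grown in DMEM with 10% FBS and pen/strep at 37 °C, 5% CO2. 3000 cells/well, settled overnight, then exposed to compound (0 to 50 µM) in triplicate for 24, 48 or 72 h. MTT (5.0 mg/mL solution) added 3 h before termination. IC50 from non-linear regression (variable slope), mean ± SD.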

[2] = Antiproliferative activity against human 1205 Lu cells harboring BRAF V600E mutant after 24 hrs by MTT assay; assay type: functional, cell-based; method in brief: as §1
[3] = Antiproliferative activity against human A375M cells harboring BRAF V600E mutant after 24 hrs by MTT assay; assay type: functional, cell-based; method in brief: as §1
[4] = system: CHL-1; assay: Antiproliferative activity against human CHL-1 cells harboring wild type BRAF after 72 hrs by MTT assay; assay type: functional, cell-based; settings: CHL-1, 72 h; method in brief: as §1
[5] = system: UACC-903; assay: Antiproliferative activity against human UACC-903 cells harboring BRAF V600E mutant after 24 hrs by MTT assay; assay type: functional, cell-based; settings: UACC-903, 24 h; method in brief: as §1
[6] = Antiproliferative activity against human A375M cells harboring BRAF V600E mutant after 72 hrs by MTT assay; assay type: functional, cell-based; method in brief: as §1
[7] = Antiproliferative activity against human A375M cells harboring BRAF V600E mutant after 48 hrs by MTT assay; assay type: functional, cell-based; method in brief: as §1
[8] = Antiproliferative activity against human 1205 Lu cells harboring BRAF V600E mutant after 48 hrs by MTT assay; assay type: functional, cell-based; method in brief: as §1
[9] = system: CHL-1; assay: Antiproliferative activity against human CHL-1 cells harboring wild type BRAF after 24 hrs by MTT assay; assay type: functional, cell-based; settings: CHL-1, 24 h; method in brief: as §1
[10] = system: UACC-903; assay: Antiproliferative activity against human UACC-903 cells harboring BRAF V600E mutant after 48 hrs by MTT assay; assay type: functional, cell-based; settings: UACC-903, 48 h; method in brief: as §1
[11] = system: UACC-903; assay: Antiproliferative activity against human UACC-903 cells harboring BRAF V600E mutant after 72 hrs by MTT assay; assay type: functional, cell-based; settings: UACC-903, 72 h; method in brief: as §1
[12] = system: CHL-1; assay: Antiproliferative activity against human CHL-1 cells harboring wild type BRAF after 48 hrs by MTT assay; assay type: functional, cell-based; settings: CHL-1, 48 h; method in brief: as §1
[13] = system: UACC-903; assay: Induction of apoptosis in human UACC-903 cells assessed as late apoptotic cells at 5 uM after 24 hrs by Annexin-V/7-AAD staining-based fluorescence assay (reference value: 2.78%); assay type: functional
[14] = system: UACC-903; assay: Induction of apoptosis in human UACC-903 cells assessed as increase in caspase 3/7 activity by measuring early apoptotic cells at 10 uM after 24 hrs by 7-AAD staining-based fluorescence assay (reference value: 16.08%); assay type: functional
Method in brief: (§2)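 Muse caspase-3/7 kit on UACC903 cells after 24 h at given doses or DMSO. Cell-permeant NucView DEVD-linked DNA dye fluoresces after cleavage by active caspase 3/7. 7-AAD marks cells with compromised membranes. Gates: live, early apoptotic (caspase+/7-AAD−), late apoptotic (both +), necrotic (7-AAD+ only).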

[15] = system: UACC-903; assay: Induction of apoptosis in human UACC-903 cells assessed as early apoptotic cells at 5 uM after 24 hrs by Annexin-V/7-AAD staining-based fluorescence assay (reference value: 13.15%); assay type: functional
[16] = system: UACC-903; assay: Induction of apoptosis in human UACC-903 cells assessed as increase in caspase 3/7 activity by measuring late apoptotic cells at 10 uM after 24 hrs by 7-AAD staining-based fluorescence assay (reference value: 6.08%); assay type: functional; method in brief: as §2
[17] = system: UACC-903; assay: Induction of apoptosis in human UACC-903 cells assessed as necrotic cells at 5 uM after 24 hrs by Annexin-V/7-AAD staining-based fluorescence assay (reference value: 0.17%); assay type: functional
[18] = system: UACC-903; assay: Induction of apoptosis in human UACC-903 cells assessed as early apoptotic cells at 10 uM after 24 hrs by Annexin-V/7-AAD staining-based fluorescence assay (reference value: 13.15%); assay type: functional
[19] = system: UACC-903; assay: Induction of apoptosis in human UACC-903 cells assessed as increase in caspase 3/7 activity by measuring viable cells at 10 uM after 24 hrs by 7-AAD staining-based fluorescence assay (reference value: 77.50%); assay type: functional; method in brief: as §2
[20] = target: Mitogen-activated protein kinase; ERK1/ERK2 (Homo sapiens) (UniProt P27361+P28482); assay: Inhibition of Erk1/2 phosphorylation in human UACC-903 cells at 2.5 to 5 uM after 24 hrs by Western blot analysis; assay type: cell-based
[21] = target: DNA topoisomerase 2-alpha (Homo sapiens) (UniProt P11388); assay: Inhibition of human DNA topoisomerase 2alpha assessed as decrease in relaxation of supercoiled pBR322 DNA at 0.5 to 5 uM after 1 hr by ethidium bromide staining-based agarose gel electrophoresis
Method in brief: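 Kit-based relaxation assay: supercoiled plasmid DNA with 4 units of human Topo-IIα in assay buffer plus test agent or DMSO at 37 °C (1 h in legend, 30 min in methods). Stopped with 10% SDS, then proteinase K 15 min at 37 °C. Run on 1% agarose 1-2 h, ethidium bromide 2 h, destain 15 min in TAE, UV imaging.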

[22] = system: CHL-1; assay: Potency index, ratio of PLX-4032 IC50 to test compound IC50 for human CHL-1 cells harboring wild type BRAF after 72 hrs; assay type: functional
[23] = target: RAC-alpha serine/threonine-protein kinase (Homo sapiens) (UniProt P31749); assay: Inhibition of Akt-phosphorylation in human UACC-903 cells after 24 hrs by Western blot analysis; assay type: cell-based
Method in brief: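 UACC903 cells treated with increasing doses for 24 h, then lysed in RIPA with protease and phosphatase inhibitors and spun 15,000 rpm for 10 min. Lysates resolved on 4-12% gel, moved to PVDF and probed for phospho-Akt and pan-Akt. β-actin served as loading control; detection by ECL.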

[24] = organism: Homo sapiens; assay: Inhibition of DNA topoisomerase 2 in human UACC-903 cells assessed as increase in H2AX phosphorylation at 5 uM after 6 hrs by DAPI staining-based immunocytochemistry analysis; assay type: cell-based
Method in brief: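 UACC903 cells (1.6 × 10^5) on coverslips overnight, then 5 µM or DMSO for 6 h. Fixed in 4% formaldehyde and blocked 1 h (0.3% Triton X-100, 5% donkey serum). Anti-p-H2A.X 1:500 overnight at 4 °C, then Alexa Fluor 488 secondary 1:500 with phalloidin for 1 h. DAPI mounting, imaged at 60X.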

[25] = system: NHDF; assay: Cytotoxicity against human NHDF cells assessed as reduction in cell viability at 2.5 uM after 48 hrs by MTT assay; assay type: cell-based
Method in brief: (§3)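 nHDF normal fibroblasts grown in serum-free fibroblast basal medium with growth kit and pen/strep/amphotericin B. Treated 48 h at set concentrations, with viability read by MTT assay.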

[26] = system: NHDF; assay: Cytotoxicity against human NHDF cells assessed as reduction in cell viability at 5 uM after 48 hrs by MTT assay; assay type: cell-based; method in brief: as §3
[27] = system: UACC-903; assay: Induction of apoptosis in human UACC-903 cells assessed as necrotic cells at 10 uM after 24 hrs by Annexin-V/7-AAD staining-based fluorescence assay (reference value: 0.17%); assay type: functional
[28] = system: UACC-903; assay: Induction of apoptosis in human UACC-903 cells assessed as increase in caspase 3/7 activity by measuring early apoptotic cells at 5 uM after 24 hrs by 7-AAD staining-based fluorescence assay (reference value: 16.08%); assay type: functional; method in brief: as §2
[29] = system: UACC-903; assay: Induction of apoptosis in human UACC-903 cells assessed as increase in caspase 3/7 activity by measuring necrotic cells at 5 uM after 24 hrs by 7-AAD staining-based fluorescence assay (reference value: 0.34%); assay type: functional; method in brief: as §2
[30] = system: UACC-903; assay: Induction of apoptosis in human UACC-903 cells assessed as late apoptotic cells at 10 uM after 24 hrs by Annexin-V/7-AAD staining-based fluorescence assay (reference value: 2.78%); assay type: functional
[31] = system: UACC-903; assay: Antitumor activity against human UACC-903 cells xenografted in Harlan Sprague Dawley mouse assessed as reduction in tumor burden at 0.6 umole, ip administered 3 times a week measured on day 40 relative to vehicle-treated control; assay type: functional; parameters: scale not given: the % may be the effect or the level left
Method in brief: (§4)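 5×10^6 UACC 903 cells in 0.2 mL DMEM/10% FBS injected s.c. into both flanks of 4-6 week female athymic nude mice. From day 6, randomised groups (5 mice, 2 tumours each) received i.p. DMSO or 0.6 µmole in DMSO (100 µL) three times weekly. Caliper tumour volume and body weight taken thrice weekly to day 40; mean ± SEM.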

[32] = system: UACC-903; assay: Induction of apoptosis in human UACC-903 cells assessed as viable cells at 5 uM after 24 hrs by Annexin-V/7-AAD staining-based fluorescence assay (reference value: 83.90%); assay type: functional; settings: UACC-903, 24 h, read-out: Activity
[33] = system: Mus musculus; assay: Toxicity in Harlan Sprague Dawley mouse xenografted with human UACC-903 cells assessed as body weight loss at 0.6 umole, ip administered 3 times a week measured during compound dosing relative to control; assay type: organism-based; settings: in vivo; method in brief: as §4
[34] = system: UACC-903; assay: Induction of apoptosis in human UACC-903 cells assessed as increase in caspase 3/7 activity by measuring late apoptotic cells at 5 uM after 24 hrs by 7-AAD staining-based fluorescence assay (reference value: 6.08%); assay type: functional; method in brief: as §2
[35] = system: UACC-903; assay: Induction of apoptosis in human UACC-903 cells assessed as viable cells at 10 uM after 24 hrs by Annexin-V/7-AAD staining-based fluorescence assay (reference value: 83.90%); assay type: functional; settings: UACC-903, 24 h, read-out: Activity
[36] = system: UACC-903; assay: Induction of apoptosis in human UACC-903 cells assessed as increase in caspase 3/7 activity by measuring viable cells at 5 uM after 24 hrs by 7-AAD staining-based fluorescence assay (reference value: 77.50%); assay type: functional; method in brief: as §2
[37] = system: UACC-903; assay: Induction of apoptosis in human UACC-903 cells assessed as increase in caspase 3/7 activity by measuring necrotic cells at 10 uM after 24 hrs by 7-AAD staining-based fluorescence assay (reference value: 0.34%); assay type: functional; method in brief: as §2

RAC-alpha serine/threonine-protein kinase (Homo sapiens), sequence (P31749 whole entry): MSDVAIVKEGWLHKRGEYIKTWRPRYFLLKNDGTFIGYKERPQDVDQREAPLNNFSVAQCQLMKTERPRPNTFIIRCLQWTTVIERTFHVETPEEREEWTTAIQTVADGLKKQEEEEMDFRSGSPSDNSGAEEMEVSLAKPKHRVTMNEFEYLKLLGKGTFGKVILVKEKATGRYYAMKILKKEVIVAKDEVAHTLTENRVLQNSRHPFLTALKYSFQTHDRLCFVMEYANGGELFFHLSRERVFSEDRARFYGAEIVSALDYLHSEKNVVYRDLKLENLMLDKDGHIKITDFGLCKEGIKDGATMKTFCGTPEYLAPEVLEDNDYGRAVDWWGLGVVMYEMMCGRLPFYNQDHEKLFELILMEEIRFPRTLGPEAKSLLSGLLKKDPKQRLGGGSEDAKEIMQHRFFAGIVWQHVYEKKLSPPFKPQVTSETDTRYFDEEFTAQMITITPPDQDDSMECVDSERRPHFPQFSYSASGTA
DNA topoisomerase 2-alpha (Homo sapiens), sequence (P11388 whole entry): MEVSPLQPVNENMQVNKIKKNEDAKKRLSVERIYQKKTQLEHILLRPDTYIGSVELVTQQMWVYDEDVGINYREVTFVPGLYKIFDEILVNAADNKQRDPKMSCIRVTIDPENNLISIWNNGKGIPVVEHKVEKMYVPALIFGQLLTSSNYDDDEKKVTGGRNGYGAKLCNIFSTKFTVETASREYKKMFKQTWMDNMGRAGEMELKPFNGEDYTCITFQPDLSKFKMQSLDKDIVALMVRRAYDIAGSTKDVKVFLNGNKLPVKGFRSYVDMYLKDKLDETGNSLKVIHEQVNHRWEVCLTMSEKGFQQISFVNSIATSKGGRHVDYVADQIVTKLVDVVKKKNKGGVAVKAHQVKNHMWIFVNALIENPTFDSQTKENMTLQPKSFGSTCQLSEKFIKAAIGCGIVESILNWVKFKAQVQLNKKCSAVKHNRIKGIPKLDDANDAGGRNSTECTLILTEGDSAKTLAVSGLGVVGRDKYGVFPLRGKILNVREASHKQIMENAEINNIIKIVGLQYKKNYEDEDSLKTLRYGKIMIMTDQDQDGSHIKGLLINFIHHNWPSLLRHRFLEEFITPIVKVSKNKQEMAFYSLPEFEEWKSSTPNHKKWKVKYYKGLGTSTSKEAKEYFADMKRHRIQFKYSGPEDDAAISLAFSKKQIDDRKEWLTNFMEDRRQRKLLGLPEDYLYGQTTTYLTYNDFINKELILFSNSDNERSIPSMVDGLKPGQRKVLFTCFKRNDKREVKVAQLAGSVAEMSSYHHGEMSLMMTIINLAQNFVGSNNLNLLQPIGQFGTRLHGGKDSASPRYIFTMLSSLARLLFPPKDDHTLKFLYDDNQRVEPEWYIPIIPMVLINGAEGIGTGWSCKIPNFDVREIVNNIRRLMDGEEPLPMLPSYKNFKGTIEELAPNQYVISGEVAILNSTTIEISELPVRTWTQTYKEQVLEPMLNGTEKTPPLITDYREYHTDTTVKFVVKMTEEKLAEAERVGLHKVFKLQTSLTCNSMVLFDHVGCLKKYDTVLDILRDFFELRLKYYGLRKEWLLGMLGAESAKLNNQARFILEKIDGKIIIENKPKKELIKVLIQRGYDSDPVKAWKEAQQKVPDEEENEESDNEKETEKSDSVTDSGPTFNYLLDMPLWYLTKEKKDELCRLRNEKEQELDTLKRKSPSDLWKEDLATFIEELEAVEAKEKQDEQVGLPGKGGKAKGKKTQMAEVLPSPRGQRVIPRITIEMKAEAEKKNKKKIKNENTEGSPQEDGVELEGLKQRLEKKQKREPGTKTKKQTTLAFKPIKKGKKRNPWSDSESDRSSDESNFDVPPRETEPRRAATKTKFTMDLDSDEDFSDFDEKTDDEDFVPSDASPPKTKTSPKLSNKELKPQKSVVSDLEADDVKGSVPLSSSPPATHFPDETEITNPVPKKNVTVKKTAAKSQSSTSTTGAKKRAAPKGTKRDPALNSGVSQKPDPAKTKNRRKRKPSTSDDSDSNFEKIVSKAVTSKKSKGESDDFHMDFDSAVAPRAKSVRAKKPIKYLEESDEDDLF
Mitogen-activated protein kinase; ERK1/ERK2 (Homo sapiens), sequence (P27361 whole entry, looked up): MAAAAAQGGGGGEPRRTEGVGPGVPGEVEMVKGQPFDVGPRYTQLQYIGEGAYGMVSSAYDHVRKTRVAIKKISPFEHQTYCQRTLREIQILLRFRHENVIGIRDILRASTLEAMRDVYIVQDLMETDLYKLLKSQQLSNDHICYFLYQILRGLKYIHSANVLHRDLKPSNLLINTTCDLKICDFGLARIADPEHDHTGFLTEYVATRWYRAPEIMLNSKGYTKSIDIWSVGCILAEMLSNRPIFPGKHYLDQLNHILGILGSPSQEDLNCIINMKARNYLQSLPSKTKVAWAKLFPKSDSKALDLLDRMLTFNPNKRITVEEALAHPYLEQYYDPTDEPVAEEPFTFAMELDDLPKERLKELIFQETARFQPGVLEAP
Mitogen-activated protein kinase; ERK1/ERK2 (Homo sapiens), sequence (P28482 whole entry, looked up): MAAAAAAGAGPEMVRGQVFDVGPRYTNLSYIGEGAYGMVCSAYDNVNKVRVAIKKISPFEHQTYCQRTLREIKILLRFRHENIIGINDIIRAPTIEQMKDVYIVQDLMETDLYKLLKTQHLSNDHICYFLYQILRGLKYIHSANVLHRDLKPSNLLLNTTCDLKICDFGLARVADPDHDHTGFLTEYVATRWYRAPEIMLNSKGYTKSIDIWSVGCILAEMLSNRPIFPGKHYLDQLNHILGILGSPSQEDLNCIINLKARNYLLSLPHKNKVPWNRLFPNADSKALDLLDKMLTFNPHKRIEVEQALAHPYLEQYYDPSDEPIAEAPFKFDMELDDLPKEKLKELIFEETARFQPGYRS

Question: Which IC50 [1] does the source give for `N=C(N)[Se]CCN1C(=O)c2cccc3cccc(c23)C1=O` here?
Answer: 8.2 µM

Question: What about the IC50 [2] of the same molecule?
Answer: 46.8 µM

Question: What about the IC50 [3] of the same molecule?
Answer: > 50 µM

Question: And the IC50 [4]?
Answer: 5.1 µM

Question: What about the IC50 [5] of the same molecule?
Answer: 46.8 µM

Question: And the IC50 [6]?
Answer: 28.7 µM

Question: What about the IC50 [7] of the same molecule?
Answer: 17.9 µM

Question: And the IC50 [8]?
Answer: 11.5 µM

Question: And the IC50 [9]?
Answer: 17.9 µM

Question: And the IC50 [10]?
Answer: 12.8 µM

Question: What about the IC50 [11] of the same molecule?
Answer: 12.1 µM

Question: And the IC50 [12]?
Answer: 5.2 µM

Question: Which IC50 [1] does the source give for `CCCS(=O)(=O)Nc1ccc(F)c(C(=O)c2c[nH]c3ncc(-c4ccc(Cl)cc4)cc23)c1F` [VEMURAFENIB] here?
Answer: 2 µM

Question: And the IC50 [2]?
Answer: > 50 µM

Question: What about the IC50 [3] of the same molecule?
Answer: > 50 µM

Question: What about the IC50 [4] of the same molecule?
Answer: 12.7 µM

Question: What about the IC50 [5] of the same molecule?
Answer: > 50 µM

Question: What about the IC50 [6] of the same molecule?
Answer: 0.5 µM

Question: What about the IC50 [7] of the same molecule?
Answer: 2.05 µM

Question: And the IC50 [8]?
Answer: 7.6 µM

Question: What about the IC50 [9] of the same molecule?
Answer: > 50 µM

Question: What about the IC50 [10] of the same molecule?
Answer: 12.3 µM

Question: What about the IC50 [11] of the same molecule?
Answer: 2.7 µM

Question: And the IC50 [12]?
Answer: 20 µM

Question: Which results are given for `O=C1c2cccc3cccc(c23)C(=O)N1CCCCCCN=C=[Se]`?
Answer: Activity [13]: 4.52%; Activity [14]: 3%; Activity [15]: 11.47%; Activity [16]: 41.76%; Activity [17]: 0.84%; IC50 [1]: 13.4 µM; Activity [18]: 35%; IC50 [2]: 13.4 µM; Activity [19]: 54.44%; inhibition [20]: inactive; IC50 [3]: 11.8 µM; inhibition [21]: Active; Ratio IC50 [22]: 15; inhibition [23]: Dose-dependent effect; IC50 [4]: 0.8 µM; inhibition [24]: Active; Activity [25]: > 70%; Activity [26]: > 70%; Activity [27]: 0.35%; Activity [28]: 20.72%; Activity [29]: 0.08%; IC50 [5]: 13.4 µM; Activity [30]: 15.52%; Activity [31]: 69%; viability at 5 µM [32]: 83.2%; Activity [33]: Non-Toxic; Activity [34]: 9.86%; viability at 10 µM [35]: 49.1%; IC50 [6]: 4.4 µM; IC50 [7]: 2.7 µM; IC50 [8]: 10.6 µM; Activity [36]: 69.34%; IC50 [9]: 13.7 µM; IC50 [10]: 2.5 µM; IC50 [11]: 1.7 µM; IC50 [12]: 1.5 µM; Activity [37]: 0.8%
